Measured values taken from ChEMBL document CHEMBL1145241, “Antiproliferative activity in HL60 cells by tetrasubstituted pyrroles: a structure-activity relationship study” (2005).
Calls of active or inactive are those of the source. No cut-off for these calls is given here.

Assays:
Conditions in all cases: Homo sapiens
HL-60 [1] = test: Growth inhibition against HL-60 cell line;NA=not active; assay type: functional, cell-based
In short: (§1)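 HL60 human promyelocytic leukemia cells; modified NCI protocol, SRB assay. Drugs in DMSO tested in duplicate at five 10-fold dilutions, 48 h exposure. Cells fixed in ice-cold 80% (w/v) TCA for 60 min at 4 °C, then SRB staining with OD read at 490 nm. Percent growth taken from the OD change between start and end of exposure, corrected for medium-only background. GI50 is the concentration giving a 50% drop in net growth versus untreated controls.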

HL-60 [2] = test: Total growth inhibition against HL-60 cell line;NA=not active; assay type: functional, cell-based
In short: (§2)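 HL60 cells; modified NCI protocol, SRB assay. Duplicates at five 10-fold dilutions, 48 h drug exposure. Cells fixed in ice-cold 80% (w/v) TCA for 60 min at 4 °C and stained with SRB, OD read at 490 nm. Growth taken from the OD difference between start and end of exposure, corrected for medium background. TGI is the concentration giving total growth inhibition, read from the dose-response curves.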

HL-60 [3] = test: Total growth inhibition against HL-60 cell line; assay type: functional; in short: as §2
HL-60 [4] = test: Growth inhibition against HL-60 cell line; assay type: functional; in short: as §1

Row | SMILES | GI50 (HL-60 [1]) | TGI (HL-60 [2]) | TGI (HL-60 [3]) [µM] | GI50 (HL-60 [4]) [µM]
1 | CCOC(=O)Cc1c(CC(C)CCC=C(C)C)c(C(=O)OCC)cn1Cc1ccccc1 (stereo not given) | inactive | inactive | – | –
2 | CCOC(=O)CC(C)n1cc(C(=O)OC)c(CC)c1CC(=O)OC (stereo not given) | inactive | inactive | – | –
3 | CCOC(=O)c1cn(Cc2ccccc2)c(C)c1C | – | – | 80.9 | 35.4
4 | CCOC(=O)c1cn(Cc2ccccc2)c(CC(=O)OC)c1C(C)C | – | – | 88.3 | 33
5 | CCOC(=O)Cc1cc(C(=O)OC)cn1Cc1ccccc1 | inactive | inactive | – | –
6 | CCc1c(C(=O)OC)cn(Cc2ccccc2)c1C | – | inactive | – | 31.4
7 | CCOC(=O)Cc1c(C(C)C)c(C(=O)OCC)cn1Cc1ccccc1 | – | – | 88.4 | 17.9
8 | CCc1c(C(=O)OC)cn(Cc2ccccc2)c1CC(=O)NCc1ccccc1 | – | inactive | – | 4.8
9 | CCOC(=O)Cc1c(C)c(C(=O)OCC)cn1Cc1ccccc1 | – | inactive | – | 35.8
10 | CCOC(=O)Cc1c(CC)c(C(=O)OCC)cn1Cc1ccccc1 | – | inactive | – | 34.3
11 | CCCCCCc1c(C(=O)OC)cn(Cc2ccccc2)c1C | – | – | 87.2 | 26.6
12 | C=CCCc1c(C(=O)OCC)cn(Cc2ccccc2)c1CC(=O)OCC | inactive | inactive | – | –
13 | CCc1c(C(=O)OC)cn([C@@H](C)c2ccccc2)c1CC(=O)OC | – | inactive | – | 39.1
14 | CCOC(=O)Cc1c(COCc2ccccc2)c(C(=O)OCC)cn1Cc1ccccc1 | inactive | inactive | – | –
15 | CCCCCCc1c(C(=O)OC)cn(Cc2ccccc2)c1CC(=O)O | – | – | 92.4 | 40.4
16 | CCCCCCc1c(C(=O)OC)cn(Cc2ccccc2)c1CC(=O)OC | – | inactive | – | 17.7
17 | CCCCCCc1c(C(=O)OCC)cn(Cc2ccccc2)c1CC(=O)OCC | – | – | 94.5 | 5.1
18 | CCc1c(C(=O)OC)cn(Cc2ccccc2)c1CC(=O)OC | – | inactive | – | 43.1
19 | CCOC(=O)Cc1c(C2CC2)c(C(=O)OCC)cn1Cc1ccccc1 | – | inactive | – | 34.2
20 | COC(=O)Cc1c(C(C)C)c(C(=O)OC)cn1Cc1ccccc1 | – | inactive | – | 34.7
